The source made the active and inactive calls. The rule behind the calls is not given here.
Key:
Rattus norvegicus [1] = experiment: Delta BP refers to oral hypotensive activity of compound which is evaluated at 4 hr and 24 hr in restrained, normotensive conscious rats at a dose of 50 mg/kg; -10/-3; format: functional
How it was run: (§1)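 Female Sprague-Dawley rats, normotensive, restrained in a towel. Blood pressure was read directly via chronic indwelling aortic cannulas exteriorized at the nape, before and 4 and 24 h after an oral dose suspended in carboxymethylcellulose (10 mL/kg). Values from two animals were averaged at each time; a mean change of at least 5 mmHg was taken as significant (p < 0.05).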

Rattus norvegicus [2] = experiment: Delta BP refers to oral hypotensive activity of compound which is evaluated at 4 hr and 24 hr in restrained, normotensive conscious rats at a dose of 50 mg/kg; format: functional, organism-based; design: dose 50 mg/kg; how it was run: as §1
Rattus norvegicus [3] = experiment: Delta BP refers to oral hypotensive activity of compound which is evaluated at 4 hr and 24 hr in restrained, normotensive conscious rats at a dose of 50 mg/kg; -2/2; format: functional; how it was run: as §1
Rattus norvegicus [4] = experiment: Delta BP refers to oral hypotensive activity of compound which is evaluated at 4 hr and 24 hr in restrained, normotensive conscious rats at a dose of 50 mg/kg; -16/-14; format: functional; how it was run: as §1
Rattus norvegicus [5] = experiment: Delta BP refers to oral hypotensive activity of compound which is evaluated at 4 hr and 24 hr in restrained, normotensive conscious rats at a dose of 50 mg/kg; -3/-1; format: functional; how it was run: as §1
Rattus norvegicus [6] = experiment: Delta BP refers to oral hypotensive activity of compound which is evaluated at 4 hr and 24 hr in restrained, normotensive conscious rats at a dose of 50 mg/kg; -8/-1; format: functional; how it was run: as §1
Rattus norvegicus [7] = experiment: Delta BP refers to oral hypotensive activity of compound which is evaluated at 4 hr and 24 hr in restrained, normotensive conscious rats at a dose of 50 mg/kg; -20/-5; format: functional; how it was run: as §1
Rattus norvegicus [8] = experiment: Delta BP refers to oral hypotensive activity of compound which is evaluated at 4 hr and 24 hr in restrained, normotensive conscious rats at a dose of 50 mg/kg; -13/-19; format: functional; how it was run: as §1
Rattus norvegicus [9] = experiment: Delta BP refers to oral hypotensive activity of compound which is evaluated at 4 hr and 24 hr in restrained, normotensive conscious rats at a dose of 50 mg/kg; -16/-26; format: functional; how it was run: as §1
Rattus norvegicus [10] = experiment: Delta BP refers to oral hypotensive activity of compound which is evaluated at 4 hr and 24 hr in restrained, normotensive conscious rats at a dose of 50 mg/kg; -13/-2; format: functional; how it was run: as §1
Rattus norvegicus [11] = experiment: Delta BP refers to oral hypotensive activity of compound which is evaluated at 4 hr and 24 hr in restrained, normotensive conscious rats at a dose of 50 mg/kg; -19/-21; format: functional; how it was run: as §1
Rattus norvegicus [12] = experiment: Delta BP refers to oral hypotensive activity of compound which is evaluated at 4 hr and 24 hr in restrained, normotensive conscious rats at a dose of 50 mg/kg; -19/-9; format: functional; how it was run: as §1
Rattus norvegicus [13] = experiment: Delta BP refers to oral hypotensive activity of compound which is evaluated at 4 hr and 24 hr in restrained, normotensive conscious rats at a dose of 50 mg/kg; -15/-3; format: functional; how it was run: as §1

| SMILES | Delta blood pressure (Rattus norvegicus [2]) | also measured |
| --- | --- | --- |
| COc1cc2c(cc1OC)C(C)(CCCN1CCN(c3ccc(F)cc3)CC1)OCC2 (configuration not stated) |  | Delta blood pressure (Rattus norvegicus [1]): -10 mmHg |
| COc1cc2c(cc1OC)C(C)(CCN1CCN(c3cccc(Cl)c3)CC1)OCC2 (configuration not stated) | inactive |  |
| COc1cc2c(cc1OC)C(CN1CCN(c3ccccc3Cl)CC1)OCC2 (configuration not stated) | inactive |  |
| COc1cc2c(cc1OC)C(CCN1CCN(c3cccc(C(F)(F)F)c3)CC1)OCC2 (configuration not stated) |  | Delta blood pressure (Rattus norvegicus [3]): -2 mmHg |
| COc1cc2c(cc1OC)C(C)(C)COC2CCN1CCN(c2ccc(F)cc2)CC1 (configuration not stated) | inactive |  |
| COc1cc2c(cc1OC)C(C)(C)COC2CCN1CCN(c2ccccc2)CC1 (configuration not stated) |  | Delta blood pressure (Rattus norvegicus [4]): -16 mmHg |
| COc1cc2c(cc1OC)C(C)(CCN1CCN(c3ccccc3Cl)CC1)OCC2 (configuration not stated) |  | Delta blood pressure (Rattus norvegicus [5]): -3 mmHg |
| COc1cc2c(cc1OC)C(C)(CCCN1CCN(c3ccc(Cl)cc3)CC1)OCC2 (configuration not stated) |  | Delta blood pressure (Rattus norvegicus [6]): -8 mmHg |
| COc1cc2c(cc1OC)C(CN1CCN(c3ccccc3)CC1)OCC2 (configuration not stated) |  | Delta blood pressure (Rattus norvegicus [7]): -20 mmHg |
| COc1cc2c(cc1OC)C(CN1CCN(c3ccc(Cl)cc3)CC1)OCC2 (configuration not stated) |  | Delta blood pressure (Rattus norvegicus [8]): -13 mmHg |
| COc1cc2c(cc1OC)C(CCCN1CCN(c3ccccc3Cl)CC1)(c1ccc(F)cc1)OCC2 (configuration not stated) | inactive |  |
| COc1cc2c(cc1OC)C(C)(CCCN1CCN(c3ccccc3OC)CC1)OCC2 (configuration not stated) | inactive |  |
| COc1cc2c(cc1OC)C(CN1CCN(c3ccccn3)CC1)OCC2 (configuration not stated) | inactive |  |
| COc1cc2c(cc1OC)C(CCN1CCN(c3ccccc3OC)CC1)OCC2 (configuration not stated) | inactive |  |
| COc1cc2c(cc1OC)C(CCN1CCN(c3ccc(F)cc3)CC1)OC(C)(C)C2 (configuration not stated) |  | Delta blood pressure (Rattus norvegicus [9]): -16 mmHg |
| COc1cc2c(cc1OC)C(C)(C)COC2CCN1CCN(c2ccccc2Cl)CC1 (configuration not stated) | inactive |  |
| COc1cc2c(cc1OC)C(C)(C)COC2CCN1CCN(c2ccc(Cl)cc2)CC1 (configuration not stated) |  | Delta blood pressure (Rattus norvegicus [10]): -13 mmHg |
| COc1cc2c(cc1OC)C(CCN1CCN(c3ccc(Cl)cc3)CC1)OCC2 (configuration not stated) |  | Delta blood pressure (Rattus norvegicus [11]): -19 mmHg |
| COc1cc2c(cc1OC)C(C)(CCCN1CCN(c3cccc(C(F)(F)F)c3)CC1)OCC2 (configuration not stated) | inactive |  |
| COc1cc2c(cc1OC)C(CCCN1CCN(c3cccc(Cl)c3)CC1)(c1ccc(F)cc1)OCC2 (configuration not stated) | inactive |  |
| COc1cc2c(cc1OC)C(CCN1CCN(c3cccc(Cl)c3)CC1)OC(C)(C)C2 (configuration not stated) | inactive |  |
| COc1cc2c(cc1OC)C(CCN1CCN(c3ccccc3C)CC1)OCC2 (configuration not stated) |  | Delta blood pressure (Rattus norvegicus [12]): -19 mmHg |
| COc1cc2c(cc1OC)C(CCCN1CCN(c3ccccn3)CC1)(c1ccc(F)cc1)OCC2 (configuration not stated) |  | Delta blood pressure (Rattus norvegicus [11]): -19 mmHg |
| COc1cc2c(cc1OC)C(CN1CCN(c3ccccc3OC)CC1)OCC2 (configuration not stated) |  | Delta blood pressure (Rattus norvegicus [13]): -15 mmHg |
| COc1cc2c(cc1OC)C(CN1CCN(c3cccc(Cl)c3)CC1)OCC2 (configuration not stated) | inactive |  |
| COc1cc2c(cc1OC)C(CCCN1CCN(c3ccccc3OC)CC1)(c1ccc(F)cc1)OCC2 (configuration not stated) | inactive |  |
| COc1cc2c(cc1OC)C(CCN1CCN(c3ccc(Cl)cc3)CC1)OC(C)(C)C2 (configuration not stated) | inactive |  |

From ChEMBL document CHEMBL1122179, “1-(alkylamino)isochromans: hypotensives with peripheral and central activities” (J Med Chem, 1982)
